The record followed here is ChEMBL document CHEMBL4118029, “Marine Terpenoid Diacylguanidines: Structure, Synthesis, and Biological Evaluation of Naturally Occurring Actinofide and Synthetic Analogues” (2017).

The structures appear in SMILES notation.

One experiment deals with U373 MG. The experiment can be described thus: Growth inhibition of human U373 cells after 72 hrs by MTT assay. Type of experiment: functional, U-373MG ATCC. In a few lines:
(§1)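 Cells were grown in RPMI with 10% heat-inactivated fetal bovine serum, 4 mM glutamine, 100 μg/mL gentamicin and penicillin–streptomycin (200 units/mL and […]). They were cultured with compound for 72 h, then read by MTT colorimetric assay. GI50 is the concentration cutting growth by 50% relative to untreated control.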
On the technique in general: Tetrazolium dyes change colour on reduction, which living cells bring about.

The subject of another experiment is SK-MEL-28. The experiment can be described thus: Growth inhibition of human SK-MEL-28 cells after 72 hrs by MTT assay. Type of experiment: functional. Conditions: SK-MEL-28, 72 h. In a few lines:
as §1

For the next experiment, the system named is MCF7. The experiment can be described thus: Growth inhibition of human MCF7 cells after 72 hrs by MTT assay. Particulars: MCF7, 72 h. It is filed as functional. The procedure, abridged: as §1
The subject of the next experiment is Hs 683. As to the kind of experiment: Growth inhibition of human Hs683 cells after 72 hrs by MTT assay. It is filed as functional. Conditions: Hs 683, 72 h. In a few lines:
as §1

The subject of a further experiment is B16-F10. The experiment can be described thus: Growth inhibition of mouse B16F10 cells after 72 hrs by MTT assay. Conditions: B16-F10, 72 h. Type of experiment: functional. In a few lines: as §1
The subject of a further experiment is A549. As to the kind of experiment: Growth inhibition of human A549 cells after 72 hrs by MTT assay. It is filed as functional. Particulars: A549, 72 h. The procedure, abridged: as §1

Consider `CC(C)=CC(=O)NC(=N)N`, for which the GI50 (usually the concentration that inhibits growth by half) with U373 MG is greater than 100 µM; in the experiment on SK-MEL-28, greater than 100 µM; in the experiment on MCF7 it was greater than 100 µM; with Hs 683 it was greater than 100 µM; in the experiment with B16-F10, 92.8 µM; in the experiment on A549, greater than 100 µM.
Take `CC(C)=CCC/C(C)=C/C(=O)NC(=N)NC(=O)/C=C(\C)CCC=C(C)C`: the GI50 stood at 38.9 µM in the experiment on U373 MG; 61.9 µM with SK-MEL-28; 42.4 µM in the experiment on MCF7; 32.7 µM with Hs 683; 23.8 µM with B16-F10; 46.9 µM in the experiment with A549.
As to `CC(C)=CC(=O)NC(=N)NC(=O)C=C(C)C`, the GI50 with U373 MG is 45.6 µM; in the experiment with SK-MEL-28, greater than 100 µM; in the experiment on MCF7 it was 59.7 µM; in the experiment with Hs 683, 60.3 µM; in the experiment with B16-F10, 21.3 µM; in the experiment with A549, 75.6 µM.
`CC(C)=CCC/C(C)=C/CC/C(C)=C/C(=O)NC(=N)NC(=O)C=C(C)C`: the concentration for 50% growth inhibition (GI50) with U373 MG stood at 15.7 µM; with SK-MEL-28, 24.2 µM; with MCF7, 23.4 µM; in the experiment on Hs 683 it was 8.3 µM; with B16-F10 it was 7.5 µM; in the experiment on A549 it was 23.4 µM.
In the case of `C=C1CCCC(C)(C)[C@@H]1CC/C(C)=C/C(=O)NC(=N)NC(=O)C=C(C)C`, the GI50 came to 28.8 µM in the experiment on U373 MG; 60.5 µM in the experiment with SK-MEL-28; 28.1 µM in the experiment on MCF7; 18.1 µM in the experiment with Hs 683; 9.6 µM with B16-F10; 29.4 µM with A549.
In the case of `CC(C)=CCC/C(C)=C/C(=O)NC(=N)N`, the GI50 came to 46 µM with U373 MG; 56.3 µM in the experiment on SK-MEL-28; 52.2 µM with MCF7; 39.4 µM in the experiment with Hs 683; 17.1 µM with B16-F10; 76.5 µM with A549.
Take `CC(C)=CCC/C(C)=C/CC/C(C)=C/C(=O)NC(=N)N`: the GI50 is 21 µM in the experiment with U373 MG; 20.1 µM in the experiment on SK-MEL-28; 22 µM with MCF7; 10 µM in the experiment with Hs 683; 9.2 µM with B16-F10; 13.7 µM with A549.
For `CC(C)=CCC/C(C)=C/CC/C(C)=C/C(=O)NC(=N)NC(=O)/C=C(\C)CC/C=C(\C)CCC=C(C)C`, the GI50 is 9.2 µM with U373 MG; 42.7 µM in the experiment on SK-MEL-28; 30.3 µM with MCF7; 6.8 µM in the experiment on Hs 683; 5.7 µM in the experiment on B16-F10; 18.5 µM in the experiment with A549.
Consider `CC(C)=CCC/C(C)=C/C(=O)NC(=N)NC(=O)C=C(C)C`, for which the GI50 was determined as 36.2 µM in the experiment with U373 MG; 53.4 µM in the experiment with SK-MEL-28; 41.5 µM in the experiment on MCF7; 31.5 µM in the experiment on Hs 683; 25 µM in the experiment on B16-F10; 37.4 µM in the experiment with A549.
With `CC(C)=CCC/C(C)=C/CC/C(C)=C/C(=O)NC(=N)NC(=O)/C=C(\C)CCC=C(C)C`, the GI50 in the experiment on U373 MG turned out to be 35 µM; in the experiment with SK-MEL-28 it was 57.3 µM; in the experiment with MCF7, 51.2 µM; in the experiment on Hs 683, 37.4 µM; in the experiment on B16-F10, 18.9 µM; in the experiment with A549, 38.9 µM.
`COc1cc([C@@H]2c3cc4c(cc3[C@@H](O[C@@H]3O[C@@H]5CO[C@@H](C)O[C@H]5[C@H](O)[C@H]3O)[C@H]3COC(=O)[C@H]23)OCO4)cc(OC)c1O` [ETOPOSIDE]: the GI50 is 24.9 µM in the experiment with U373 MG; 3.2 µM with SK-MEL-28; 4 µM in the experiment with MCF7; 1.5 µM with Hs 683; 1.7 µM in the experiment on A549.
